{"source": "ChEMBL document CHEMBL1629572", "about": "(Antimicrob Agents Chemother, 2009)", "key": {"Neuraminidase [1]": {"molecular_target": "T1, Neuraminidase (Influenza A virus, UniProt B4URF0)", "T1 sequence (B4URF0 whole entry)": "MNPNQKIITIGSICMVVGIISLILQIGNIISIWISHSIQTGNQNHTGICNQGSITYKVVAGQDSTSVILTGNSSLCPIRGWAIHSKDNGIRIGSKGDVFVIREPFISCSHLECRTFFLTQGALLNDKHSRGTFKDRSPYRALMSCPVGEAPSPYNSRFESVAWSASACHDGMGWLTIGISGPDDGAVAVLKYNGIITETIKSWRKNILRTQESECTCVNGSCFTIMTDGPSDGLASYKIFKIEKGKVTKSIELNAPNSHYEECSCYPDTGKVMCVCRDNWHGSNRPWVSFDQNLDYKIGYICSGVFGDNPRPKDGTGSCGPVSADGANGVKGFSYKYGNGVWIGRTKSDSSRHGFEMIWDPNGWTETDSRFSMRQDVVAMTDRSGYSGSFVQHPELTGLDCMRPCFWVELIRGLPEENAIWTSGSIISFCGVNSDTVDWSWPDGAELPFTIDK", "experiment": "Inhibition of Influenza A virus (A/Puerto Rico/8/1934(H1N1)) neuraminidase after 30 mins by fluorescence analysis"}, "Neuraminidase [2]": {"molecular_target": "T1, Neuraminidase", "experiment": "Inhibition of Influenza A virus (A/New Caledonia/20/1999(H1N1)) neuraminidase after 30 mins by fluorescence analysis"}, "[3]": {"experiment": "Inhibition of Influenza B virus (B/Ohio/01/2005(Victoria)) neuraminidase after 30 mins by fluorescence analysis", "outline": "(§1)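 Virus NA source was mixed with compound in 32.5 mM MES-NaOH pH 6.5 with 4 mM CaCl2 and preincubated 10 min at room temperature. Reaction ran 30 min at room temperature with 100 μM (final) 4-MU-NANA. Fluorescence was read at ex 360/em 460 nm, in triplicate. IC50 came from linear regression of residual activity against log concentration, using concentrations giving 10–90% residual activity.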"}, "[4]": {"experiment": "Inhibition of Influenza B virus (B/Yamagata/113/2005(Yamagata)) neuraminidase after 30 mins by fluorescence analysis", "outline": "as §1"}, "Neuraminidase [5]": {"molecular_target": "T1, Neuraminidase", "experiment": "Inhibition of Influenza A virus (A/Yamagata/57/2002(H1N1)) neuraminidase after 30 mins by fluorescence analysis"}, "Neuraminidase [6]": {"molecular_target": "T1, Neuraminidase", "experiment": "Inhibition of Influenza A virus (A/Yamagata/32/1989(H1N1)) neuraminidase after 30 mins by fluorescence analysis"}, "Neuraminidase [7]": {"molecular_target": "T1, Neuraminidase", "experiment": "Inhibition of Influenza A virus (A/Hiroshima/52/2005(H3N2)) neuraminidase after 30 mins by fluorescence analysis"}, "[8]": {"experiment": "Inhibition of Influenza B virus (B/Tokushima/1/2005(Yamagata)) neuraminidase after 30 mins by fluorescence analysis", "outline": "as §1"}, "Neuraminidase [9]": {"molecular_target": "T1, Neuraminidase", "experiment": "Inhibition of Influenza A virus (A/Yamagata/1/2002(H3N2)) neuraminidase after 30 mins by fluorescence analysis"}, "[10]": {"experiment": "Inhibition of Influenza B virus (B/Yamagata/15/2002(Victoria)) neuraminidase after 30 mins by fluorescence analysis", "outline": "as §1"}, "Neuraminidase [11]": {"molecular_target": "T1, Neuraminidase", "experiment": "Inhibition of Influenza A virus (A/Aichi/193/2004(H1N1)) neuraminidase after 30 mins by fluorescence analysis"}, "[12]": {"experiment": "Inhibition of Influenza B virus (B/Yamagata/398/2003(Victoria)) neuraminidase after 30 mins by fluorescence analysis", "outline": "as §1"}, "Neuraminidase [13]": {"molecular_target": "T1, Neuraminidase", "experiment": "Inhibition of Influenza A virus (A/Kitakyushu/159/1993(H3N2)) neuraminidase after 30 mins by fluorescence analysis"}, "Neuraminidase [14]": {"molecular_target": "T1, Neuraminidase", "experiment": "Inhibition of Influenza A virus (A/duck/England/1/1956(H11N6)) neuraminidase after 30 mins by fluorescence analysis"}, "Neuraminidase [15]": {"molecular_target": "T1, Neuraminidase", "experiment": "Inhibition of Influenza A virus (A/Osaka/56/2004(H3N2)) neuraminidase after 30 mins by fluorescence analysis"}, "Neuraminidase [16]": {"molecular_target": "T1, Neuraminidase", "experiment": "Inhibition of Influenza A virus (A/duck/Alberta/60/1976(H12N5)) neuraminidase after 30 mins by fluorescence analysis"}, "Neuraminidase [17]": {"molecular_target": "T1, Neuraminidase", "experiment": "Inhibition of Influenza A virus (A/New York/55/2004(H3N2)) neuraminidase after 30 mins by fluorescence analysis"}, "[18]": {"experiment": "Inhibition of Influenza B virus (B/Yamagata/87/2004(Yamagata)) neuraminidase after 30 mins by fluorescence analysis", "outline": "as §1"}, "Neuraminidase [19]": {"molecular_target": "T1, Neuraminidase", "experiment": "Inhibition of Influenza A virus (A/turkey/Ontario/6,118/1968(H8N4)) neuraminidase after 30 mins by fluorescence analysis"}, "Neuraminidase [20]": {"molecular_target": "T1, Neuraminidase", "experiment": "Inhibition of Influenza A virus (A/R(duck/Mongolia/54/01-duck/Mongolia/47/01)([…])) neuraminidase after 30 mins by fluorescence analysis"}, "[21]": {"experiment": "Inhibition of Influenza B virus (B/Yamagata/145/2003(Victoria)) neuraminidase after 30 mins by fluorescence analysis", "outline": "as §1"}, "[22]": {"experiment": "Inhibition of Influenza B virus (B/Shiga/17/2002(Victoria)) neuraminidase after 30 mins by fluorescence analysis", "outline": "as §1"}, "Neuraminidase [23]": {"molecular_target": "T1, Neuraminidase", "experiment": "Inhibition of Influenza A virus (A/duck/Memphis/546/1974(H11N9)) neuraminidase after 30 mins by fluorescence analysis"}, "[24]": {"experiment": "Inhibition of Influenza B virus (B/Shiga/31/2002(Yamagata)) neuraminidase after 30 mins by fluorescence analysis", "outline": "as §1"}, "[25]": {"experiment": "Inhibition of Influenza B virus (B/Shizuoka/58/2004(Yamagata)) neuraminidase after 30 mins by fluorescence analysis", "outline": "as §1"}, "Neuraminidase [26]": {"molecular_target": "T1, Neuraminidase", "experiment": "Inhibition of Influenza A virus (A/Aichi/2/1968(H3N2)) neuraminidase after 30 mins by fluorescence analysis"}, "[27]": {"experiment": "Inhibition of Influenza B virus (B/Mie/1/1993(Yamagata)) neuraminidase after 30 mins by fluorescence analysis", "outline": "as §1"}, "Neuraminidase [28]": {"molecular_target": "T1, Neuraminidase", "experiment": "Inhibition of Influenza A virus (A/Shiga/1/2002(H1N1)) neuraminidase after 30 mins by fluorescence analysis"}, "Neuraminidase [29]": {"molecular_target": "T1, Neuraminidase", "experiment": "Inhibition of Influenza A virus (A/duck/Ukraine/1/1963(H3N8)) neuraminidase after 30 mins by fluorescence analysis"}, "Neuraminidase [30]": {"molecular_target": "T1, Neuraminidase", "experiment": "Inhibition of Influenza A virus (A/seal/Massachusetts/1/1980(H7N7)) neuraminidase after 30 mins by fluorescence analysis"}, "Neuraminidase [31]": {"molecular_target": "T1, Neuraminidase", "experiment": "Inhibition of Influenza A virus (A/Wyoming/03/2003(H3N2)) neuraminidase after 30 mins by fluorescence analysis"}, "Influenza A virus [32]": {"tested_on": "Influenza A virus", "experiment": "Antiviral activity against Influenza A virus (A/Puerto Rico/8/1934(H1N1)) infected in mouse infection model at 0.3 umol/kg, itn administered 4 hrs pre-infection and at 4 hrs and 17 hrs post-infection up to 20 days", "assay_type": "functional, organism-based", "outline": "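BALB/c females, 5–6 weeks old, were anaesthetised and infected intranasally with 1,500 PFU/mouse A/PR/8/34 in PBS with 0.42% BSA. Three intranasal doses of 0.3 μmol/kg in saline (50 μl) were given at 4 h pre-infection and at 4 h and 17 h post-infection. Survival was read daily for 20 days, 10–12 mice per group.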"}, "Influenza A virus [33]": {"tested_on": "Influenza A virus", "experiment": "Antiviral activity against Influenza A virus (A/Puerto Rico/8/1934(H1N1)) infected in mouse infection model at 95 ug/kg, itn administered 4 hrs pre-infection and at 4 hrs and 17 hrs post-infection up to 20 days", "assay_type": "functional, organism-based"}, "[34]": {"experiment": "Inhibition of Influenza B virus (B/Akita/9/2003(Victoria)) neuraminidase after 30 mins by fluorescence analysis", "outline": "as §1"}, "[35]": {"experiment": "Inhibition of Influenza B virus (B/Saitama/01/2006(Victoria)) neuraminidase after 30 mins by fluorescence analysis", "outline": "as §1"}, "Neuraminidase [36]": {"molecular_target": "T1, Neuraminidase", "experiment": "Inhibition of Influenza A virus (A/duck/Hokkaido/84/2002(H5N3)) neuraminidase after 30 mins by fluorescence analysis"}, "Neuraminidase [37]": {"molecular_target": "T1, Neuraminidase", "experiment": "Inhibition of Influenza A virus (A/Tokushima/1/2005(H3N2)) neuraminidase after 30 mins by fluorescence analysis"}, "Neuraminidase [38]": {"molecular_target": "T1, Neuraminidase", "experiment": "Inhibition of Influenza A virus (A/Yamagata/3/2002(H1N1)) neuraminidase after 30 mins by fluorescence analysis"}, "Neuraminidase [39]": {"molecular_target": "T1, Neuraminidase", "experiment": "Inhibition of Influenza A virus (A/Wellington/1/2004(H3N2)) neuraminidase after 30 mins by fluorescence analysis"}, "[40]": {"experiment": "Inhibition of Influenza B virus (B/Brisbane/32/2002(Victoria) neuraminidase after 30 mins by fluorescence analysis", "outline": "as §1"}, "[41]": {"experiment": "Inhibition of Influenza B virus (B/Tokushima/1/2003(Victoria)) neuraminidase after 30 mins by fluorescence analysis", "outline": "as §1"}}}
{"smiles": "CCCCCCCC(=O)OC[C@@H](O)[C@@H](OC)[C@@H]1OC(C(=O)O)=C[C@H](NC(=N)N)[C@H]1NC(C)=O", "note": "[LANINAMIVIR OCTANOATE]", "values": [{"measurement": "IC50", "setting": "Neuraminidase [1]", "result": 931, "unit": "nM"}, {"measurement": "IC50", "setting": "Neuraminidase [2]", "result": 666, "unit": "nM"}, {"measurement": "IC50", "setting": "[3]", "result": 12800, "unit": "nM"}, {"measurement": "IC50", "setting": "[4]", "result": 3500, "unit": "nM"}, {"measurement": "IC50", "setting": "Neuraminidase [5]", "result": 1170, "unit": "nM"}, {"measurement": "IC50", "setting": "Neuraminidase [6]", "result": 882, "unit": "nM"}, {"measurement": "IC50", "setting": "Neuraminidase [7]", "result": 69.1, "unit": "nM"}, {"measurement": "IC50", "setting": "[8]", "result": 3710, "unit": "nM"}, {"measurement": "IC50", "setting": "Neuraminidase [9]", "result": 56.6, "unit": "nM"}, {"measurement": "IC50", "setting": "[10]", "result": 6980, "unit": "nM"}, {"measurement": "IC50", "setting": "Neuraminidase [11]", "result": 983, "unit": "nM"}, {"measurement": "IC50", "setting": "[12]", "result": 12400, "unit": "nM"}, {"measurement": "IC50", "setting": "Neuraminidase [13]", "result": 221, "unit": "nM"}, {"measurement": "IC50", "setting": "Neuraminidase [14]", "result": 262, "unit": "nM"}, {"measurement": "IC50", "setting": "Neuraminidase [15]", "result": 129, "unit": "nM"}, {"measurement": "IC50", "setting": "Neuraminidase [16]", "result": 1140, "unit": "nM"}, {"measurement": "IC50", "setting": "Neuraminidase [17]", "result": 136, "unit": "nM"}, {"measurement": "IC50", "setting": "[18]", "result": 7790, "unit": "nM"}, {"measurement": "IC50", "setting": "Neuraminidase [19]", "result": 420, "unit": "nM"}, {"measurement": "IC50", "setting": "Neuraminidase [20]", "result": 276, "unit": "nM"}, {"measurement": "IC50", "setting": "[21]", "result": 15900, "unit": "nM"}, {"measurement": "IC50", "setting": "[22]", "result": 7680, "unit": "nM"}, {"measurement": "IC50", "setting": "Neuraminidase [23]", "result": 356, "unit": "nM"}, {"measurement": "IC50", "setting": "[24]", "result": 10500, "unit": "nM"}, {"measurement": "IC50", "setting": "[25]", "result": 7530, "unit": "nM"}, {"measurement": "IC50", "setting": "Neuraminidase [26]", "result": 164, "unit": "nM"}, {"measurement": "IC50", "setting": "[27]", "result": 6850, "unit": "nM"}, {"measurement": "IC50", "setting": "Neuraminidase [28]", "result": 733, "unit": "nM"}, {"measurement": "IC50", "setting": "Neuraminidase [29]", "result": 1050, "unit": "nM"}, {"measurement": "IC50", "setting": "Neuraminidase [30]", "result": 142, "unit": "nM"}, {"measurement": "IC50", "setting": "Neuraminidase [31]", "result": 114, "unit": "nM"}, {"measurement": "Activity", "setting": "Influenza A virus [32]", "result": "Non-toxic"}, {"measurement": "Activity", "setting": "Influenza A virus [33]", "result": "Non-toxic"}, {"measurement": "IC50", "setting": "[34]", "result": 13800, "unit": "nM"}, {"measurement": "IC50", "setting": "[35]", "result": 45500, "unit": "nM"}, {"measurement": "IC50", "setting": "Neuraminidase [36]", "result": 456, "unit": "nM"}, {"measurement": "IC50", "setting": "Neuraminidase [37]", "result": 131, "unit": "nM"}, {"measurement": "IC50", "setting": "Neuraminidase [38]", "result": 709, "unit": "nM"}, {"measurement": "IC50", "setting": "Neuraminidase [39]", "result": 157, "unit": "nM"}, {"measurement": "IC50", "setting": "[40]", "result": 9890, "unit": "nM"}, {"measurement": "IC50", "setting": "[41]", "result": 13800, "unit": "nM"}]}
